Experimental findings from ChEMBL document CHEMBL3826898, “Oxa-Pictet-Spengler reaction as key step in the synthesis of novel σ receptor ligands with 2-benzopyran structure” (Bioorg Med Chem, 2016) are described below.

As a reminder, the ED50 is the dose at which the effect has come halfway, by size or by number of responders. The term inhibition denotes how much of the control response was suppressed. The term Ki denotes the dissociation constant of the complex between target and ligand, obtained from inhibition or displacement.

The species named for one test is Mus musculus. Briefly: Analgesic activity in mouse by acetic acid writhing test. The format is functional.
Test [1] is described as follows: Displacement of [3H]di-o-tolylgluanidine from sigma 2 receptor in rat liver membranes at 1 uM after 2 hrs by scintillation counting. The following applies: Membrane.
For test [2], the target named is Sigma non-opioid intracellular receptor 1 (Cavia porcellus, UniProt Q60492). Nature of the test: Displacement of [3H]-(+)-pentazocine from sigma 1 receptor in guinea pig brain membranes after 2 hrs by scintillation counting. The format is cell membranes, Membrane.
Chain of Sigma non-opioid intracellular receptor 1 (Q60492 whole entry): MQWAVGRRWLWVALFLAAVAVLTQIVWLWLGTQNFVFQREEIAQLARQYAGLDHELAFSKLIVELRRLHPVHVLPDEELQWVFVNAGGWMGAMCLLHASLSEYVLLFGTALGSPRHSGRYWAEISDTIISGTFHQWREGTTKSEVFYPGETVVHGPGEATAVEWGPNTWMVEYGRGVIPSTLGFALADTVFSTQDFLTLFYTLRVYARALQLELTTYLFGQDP
A short description of test [3]: Displacement of [3H]di-o-tolylgluanidine from sigma 2 receptor in rat liver membranes after 2 hrs by scintillation counting. The format is cell membranes, Membrane. In a few lines:
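Rat liver membranes (sucrose homogenate; pellet held 30 min at room temperature in 50 mM TRIS pH 8.0; 100 µg protein) incubated with 3 nM [3H]DTG and test compound at 10^-10 to 10^-5 M, at room temperature for 120 min. […] Nonspecific binding with 10 µM DTG. Filtration, then scintillation counting. Duplicates. Ki by Cheng-Prusoff from IC50, mean ± SEM, n = 3.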

Test [4] can be described thus: Selectivity ratio of Ki for sigma 2 receptor in rat liver membranes to Ki for sigma 1 receptor in guinea pig brain membranes. The format is cell membranes.
The target of test [5] is Sigma non-opioid intracellular receptor 1 (Cavia porcellus) (UniProt Q60492). Nature of the test: Displacement of [3H]-(+)-pentazocine from sigma 1 receptor in guinea pig brain membranes at 1 uM after 2 hrs by scintillation counting. The format is cell membranes. The following applies: Membrane. A digest of the protocol: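 Guinea pig brain membranes (about 100 µg protein) incubated with 2 nM [3H]-(+)-pentazocine and 1 µM test compound in 50 mM TRIS pH 7.4 at 37 °C for 120 min. Filtered, then counted by scintillation. […] Result given as % inhibition of radioligand binding.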
Chain of Sigma non-opioid intracellular receptor 1 (Cavia porcellus) (Q60492 whole entry): as above
For orientation: Loss of bound radioactivity is the signal in a displacement assay; it reports binding, not function.

SMILES strings stand for the structures.

In the test listed under Mus musculus, `CN1CCC2Cc3ccccc3C(C1)O2` (stereo not drawn) gave an ED50 of 20 mg/kg.
Turning to `OCCC1Cc2ccccc2C2(CCN(Cc3ccccc3)CC2)O1` (racemic), in test [1], the inhibition stood at 0%. The compound further returned a Ki in test [2] of 20 nM.
`COC(=O)C[C@@H]1Cc2ccccc2[C@H](CCN2CCCC2)O1` (racemic): the inhibition in test [1] amounted to 0%. The compound further returned an inhibition constant Ki in test [2] greater than 1000 nM.
For `OCC[C@@H]1Cc2ccccc2[C@H](CCN2CCC(c3ccccc3)CC2)O1` (racemic), the Ki came to 20 nM in test [3] and 52 nM in test [2]. Further, the Ratio Ki in test [4] turned out to be 0.4.
As to `COC(=O)CC1Cc2ccccc2C2(CCN(CCCc3ccccc3)CC2)O1` (racemic), the Ki in test [3] came out at 610 nM; in test [2], 39 nM. For the same compound, the Ratio Ki in test [4] is 15.
Compound `COC(=O)C[C@@H]1Cc2ccccc2[C@H](CCN2CCCCC2)O1` (racemic) displayed a Ki in test [2] of 519 nM.
Take `COC(=O)C[C@@H]1Cc2ccccc2[C@H](CN2CCC(c3ccccc3)CC2)O1` (racemic): the Ki in test [3] was found to be 785 nM; in test [2] it was 673 nM. Further, the Ratio Ki in test [4] was found to be 1.2.
For `CCCCCCCCN1CCC2(CC1)OC(CCO)Cc1ccccc12` (racemic) the same measures were 234 nM, 26 nM and 9.
`CCCCN1CCC2(CC1)OC(CCO)Cc1ccccc12` (racemic): the inhibition in test [1] is 13%. Moreover, in test [2], the inhibition constant (Ki) is 60 nM.
With `COC(=O)C[C@@H]1Cc2ccccc2[C@H](CN2CCCCC2)O1` (racemic), the inhibition in test [1] came out at 7%. The inhibition constant Ki in test [2] was found to be 510 nM.
Take `OCCC1Cc2ccccc2C2(CCN(CCCc3ccccc3)CC2)O1` (racemic): the figures for the Ki in test [3] and in test [2] were 617 nM and 20 nM, respectively. The Ratio Ki in test [4] was 30.
On the same counts, the results for `COC(=O)C[C@@H]1Cc2ccccc2[C@H](CCN2CCC(c3ccccc3)CC2)O1` (racemic) are 107 nM, 38 nM and 2.8.
As to `CCN1CCC2(CC1)OC(CCO)Cc1ccccc12` (racemic), the inhibition in test [1] and in test [5] was 0% in each case.
As to `OCC[C@@H]1Cc2ccccc2[C@H](CCN2CCCCC2)O1` (racemic), the inhibition came out at 14% in test [1] and 4% in test [5].
Turning to `Cc1ccccc1NC(=N)Nc1ccccc1C` [DITOLYLGUANIDINE], the inhibitory constant (Ki) in test [3] was found to be 20.2 nM. This counts as double-digit nanomolar.
